Where a SMILES comes first, the peptide text is derived from it. Bridges are numbered along the chain shown (N, C = ends). Roman numbers before positions name the chains, in order. [ ]: non-standard residue; d: D form. Dap = NC[C@H](N)C(=O)O
What was measured:
[1] = target: T1, Neuropeptide Y receptor type 2 (Homo sapiens, UniProt P49146); assay: Affinity for cloned Y2 receptor using [125I]PYY as radioligand
T1 sequence (P49146 whole entry): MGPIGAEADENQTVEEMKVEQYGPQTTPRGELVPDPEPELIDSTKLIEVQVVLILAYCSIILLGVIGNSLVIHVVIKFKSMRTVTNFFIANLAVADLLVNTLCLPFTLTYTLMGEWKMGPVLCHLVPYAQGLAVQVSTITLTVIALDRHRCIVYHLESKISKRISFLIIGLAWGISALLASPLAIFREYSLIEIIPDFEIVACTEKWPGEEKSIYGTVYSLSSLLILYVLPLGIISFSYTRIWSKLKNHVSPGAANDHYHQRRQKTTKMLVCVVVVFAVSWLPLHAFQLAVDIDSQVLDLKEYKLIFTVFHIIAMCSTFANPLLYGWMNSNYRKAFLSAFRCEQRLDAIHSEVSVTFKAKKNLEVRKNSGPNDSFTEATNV

[2] = target: T2, Neuropeptide Y receptor type 1 (Homo sapiens, UniProt P25929); assay: Affinity for cloned Y1 receptor using [125I]PYY as radioligand
T2 sequence (P25929 whole entry): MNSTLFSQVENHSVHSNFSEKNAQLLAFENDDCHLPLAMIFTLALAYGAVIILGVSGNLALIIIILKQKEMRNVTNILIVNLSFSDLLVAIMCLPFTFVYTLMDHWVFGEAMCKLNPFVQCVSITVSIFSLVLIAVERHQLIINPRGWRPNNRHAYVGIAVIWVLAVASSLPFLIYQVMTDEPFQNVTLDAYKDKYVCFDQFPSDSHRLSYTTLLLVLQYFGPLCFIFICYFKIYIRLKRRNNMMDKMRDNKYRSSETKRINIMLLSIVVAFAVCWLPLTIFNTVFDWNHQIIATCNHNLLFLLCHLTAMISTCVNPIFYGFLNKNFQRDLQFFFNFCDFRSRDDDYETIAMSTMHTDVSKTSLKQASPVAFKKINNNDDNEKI

[3] = target: T3, Neuropeptide Y receptor type 1 (Homo sapiens) (UniProt P25929); assay: Selectivity ratio of Y1/Y2/Y4/Y5; 1/790/3/1640
T3 sequence (whole entry): T2 sequence (P25929 whole entry)

[4] = target: T4, Neuropeptide Y receptor type 5 (Homo sapiens, UniProt Q15761); assay: Affinity for cloned Y5 receptor using [125I]PYY as radioligand
T4 sequence (Q15761 whole entry): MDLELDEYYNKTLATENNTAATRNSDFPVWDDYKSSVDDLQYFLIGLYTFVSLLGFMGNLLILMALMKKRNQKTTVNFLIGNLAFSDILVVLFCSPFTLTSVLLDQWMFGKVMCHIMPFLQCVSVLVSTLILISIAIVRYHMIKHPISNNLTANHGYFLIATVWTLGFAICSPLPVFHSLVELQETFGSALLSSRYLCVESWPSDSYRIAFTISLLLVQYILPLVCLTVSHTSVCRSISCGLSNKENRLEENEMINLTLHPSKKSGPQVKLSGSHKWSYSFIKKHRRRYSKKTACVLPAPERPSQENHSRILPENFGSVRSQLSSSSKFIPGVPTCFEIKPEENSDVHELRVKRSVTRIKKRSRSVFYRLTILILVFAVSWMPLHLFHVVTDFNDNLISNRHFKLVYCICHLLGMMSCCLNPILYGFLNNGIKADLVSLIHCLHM

[5] = target: T1, Neuropeptide Y receptor type 2; assay: Agonist potency for the inhibition of Forskolin stimulated cAMP synthesis in cells expressing cloned Y2 receptors; type: functional
[6] = target: T5, Neuropeptide Y receptor type 4 (Homo sapiens, UniProt P50391); assay: Affinity for cloned Y4 receptor using [125I]PP as radioligand
T5 sequence (P50391 whole entry): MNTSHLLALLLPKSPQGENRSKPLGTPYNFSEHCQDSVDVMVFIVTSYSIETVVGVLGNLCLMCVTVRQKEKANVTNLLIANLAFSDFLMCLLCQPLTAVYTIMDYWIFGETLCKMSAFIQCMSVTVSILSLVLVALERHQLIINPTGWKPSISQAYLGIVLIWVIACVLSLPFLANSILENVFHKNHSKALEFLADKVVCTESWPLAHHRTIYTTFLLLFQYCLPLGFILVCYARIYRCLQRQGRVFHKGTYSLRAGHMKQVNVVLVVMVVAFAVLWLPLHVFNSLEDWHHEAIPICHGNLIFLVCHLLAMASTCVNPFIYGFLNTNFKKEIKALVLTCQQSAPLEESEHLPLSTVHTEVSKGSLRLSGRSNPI

[7] = target: T4, Neuropeptide Y receptor type 5; assay: Agonist potency for the inhibition of Forskolin stimulated cAMP synthesis in cells expressing cloned Y5 receptors; type: functional
[8] = target: T5, Neuropeptide Y receptor type 4; assay: Agonist potency for the inhibition of Forskolin stimulated cAMP synthesis in cells expressing cloned Y4 receptors; type: functional
In short: (§1)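 Inhibition of forskolin-driven cAMP synthesis in cells expressing the Y4 receptor, with PP run as the reference control.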

[9] = target: T4, Neuropeptide Y receptor type 5; assay: Agonist potency for the inhibition of Forskolin stimulated cAMP synthesis in cells expressing cloned Y5 receptors(no effect at <20000 nM); type: functional
[10] = target: Neuropeptide Y receptor type 2 (Homo sapiens) (UniProt P49146); assay: Agonist potency for the inhibition of Forskolin stimulated cAMP synthesis in cells expressing cloned Y2 receptors; no effect means no agonist activity at <20 000 nM
[11] = target: T5, Neuropeptide Y receptor type 4; assay: Agonist potency for the inhibition of Forskolin stimulated cAMP synthesis in cells expressing cloned Y4 receptors(no effect at <20000 nM); type: functional; in short: as §1

Row | SMILES | Ki [1] [nM] | Ki [2] [nM] | Selectivity [3] | Ki [4] [nM] | EC50 [5] [nM] | Ki [6] [nM] | EC50 [7] [nM] | EC50 [8] [nM] | EC50 [9] | EC50 [10] | EC50 [11]
1 | CC[C@H](C)[C@H](N)C(=O)N[C@H]1CCC(=O)NC[C@@H](C(=O)N[C@@H](Cc2ccc(O)cc2)C(=O)N[C@@H](CCCN=C(N)N)C(=O)N[C@@H](CC(C)C)C(=O)N[C@@H](CCCN=C(N)N)C(=O)N[C@@H](Cc2ccc(O)cc2)C(N)=O)NC(=O)[C@@H]2CCCN2C(=O)[C@@H](NC(=O)[C@@H](N)[C@@H](C)CC)CCC(=O)NC[C@@H](C(=O)N[C@@H](Cc2ccc(O)cc2)C(=O)N[C@@H](CCCN=C(N)N)C(=O)N[C@@H](CC(C)C)C(=O)N[C@@H](CCCN=C(N)N)C(=O)N[C@@H](Cc2ccc(O)cc2)C(N)=O)NC(=O)[C@@H]2CCCN2C1=O (I: H-IEP[Dap]YRLRY-NH2 / II: H-IEP[Dap]YRLRY-NH2; amide I:2-II:4, I:4-II:2) | 55 | 0.07 | Y1/Y4/Y2/Y5 | 115 | 983 | 0.26 | 2050 | 2.5 |  |  | 
2 | CC[C@H](C)[C@H](N)C(=O)N[C@H]1CCC(=O)NC[C@@H](C(=O)N[C@@H](Cc2ccc(O)cc2)C(=O)N[C@@H](CCCN=C(N)N)C(=O)N[C@@H](CC(C)C)C(=O)N[C@@H](CCCN=C(N)N)CN[C@@H](Cc2ccc(O)cc2)C(N)=O)NC(=O)[C@@H]2CCCN2C(=O)[C@@H](NC(=O)[C@@H](N)[C@@H](C)CC)CCC(=O)NC[C@@H](C(=O)N[C@@H](Cc2ccc(O)cc2)C(=O)N[C@@H](CCCN=C(N)N)C(=O)N[C@@H](CC(C)C)C(=O)N[C@@H](CCCN=C(N)N)CN[C@@H](Cc2ccc(O)cc2)C(N)=O)NC(=O)[C@@H]2CCCN2C1=O |  |  |  |  |  |  |  |  | Not Active | Not Active | Not Active

Source: ChEMBL document CHEMBL1134468 (J Med Chem, 2001)
